From ChEMBL document CHEMBL1123751, “Synthesis and biological activity of unsaturated carboacyclic purine nucleoside analogues” (J Med Chem, 1987)
≈ marks a conversion by molar mass, not a printed value.

Experiments:
[1] = system: Human alphaherpesvirus 2; assay: Virus rating is measurement of degree of inhibition of virus-induced cytopathogenic effects and the degree of cytotoxicity produced by the test compound for Herpes simplex virus (HSV) -2; assay type: functional
How it was run: (§1)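 Virus rating as defined by Southern Research Institute: a selective antiviral score that combines the degree of inhibition of virus-induced cytopathogenic effect with the degree of cytotoxicity from the test compound, determined by a modification of a published method.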

[2] = system: Vero; assay: Inhibition effect was determined against Herpes simplex virus (HSV) -1 in vero cell monolayer culture; assay type: functional, Chlorocebus sabaeus
[3] = system: Vero; assay: Minimum inhibitory concentration of cytopathogenic-induced effect was determined against Herpes simplex virus (HSV) -2 in vero cell monolayer culture; assay type: functional; conditions: Chlorocebus sabaeus
[4] = Virus rating is measurement of degree of inhibition of virus-induced cytopathogenic effects and the degree of cytotoxicity produced by the test compound for influenza type A2; assay type: functional
[5] = system: Vero; assay: Inhibition of cytopathogenic effect was determined against Herpes simplex virus (HSV) -2 in vero cell monolayer culture; assay type: functional; conditions: Chlorocebus sabaeus
[6] = system: Human alphaherpesvirus 2; assay: Evaluated virus rating for Herpes simplex virus (HSV) -2; assay type: functional; how it was run: as §1

`Nc1nc(O)c2ncn(CC=C(CO)CO)c2n1` gave a Virus rating [1] of 1.5, an ID90 [2] of 25 µM and an MIC50 [3] of 65.6 µg/mL (≈ 261 µM).
`Nc1ncnc2c1ncn2CC=C(CO)CO` showed a Virus rating [4] of 0.3, an MIC50 [5] of 939 µg/mL (≈ 3990 µM) and a Virus rating [6] of 0.6.
`Nc1nc2c(ncn2COCCO)c(=O)[nH]1` [ACYCLOVIR] showed a Virus rating [1] of 5.1 and an MIC50 [5] of 4.3 µg/mL (≈ 19.1 µM).
Work on `NC(=O)c1ncn([C@@H]2O[C@H](CO)[C@@H](O)[C@H]2O)n1` [RIBAVIRIN] yielded a Virus rating [4] of 2.8.
For `Nc1ncnc2c1ncn2[C@@H]1O[C@H](CO)[C@@H](O)[C@@H]1O` [VIDARABINE], the Virus rating [1] was 1.2 and the MIC50 [5] was 26.8 µg/mL (≈ 100 µM).
